Sampled rows, rich in hits. Any-hit rate of the full collection: about 2.9%.
NALP3 yeast inh – NALP3 inhibition in yeast; AID 2825; Yeast reconstituted NLRP3/ASC/caspase-1, beta-gal luminescence, 24 h; inhibition, % at 10 µM; 0.39% of 330,000 active;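 active = inhibition of 50% or more; inactive = inhibition below 50%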;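 also: plate controls were induced DMSO wells for no effect and uninduced yeast grown without galactose for full effect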
SUMO Mot1 rescue – blocks SUMOylation pathway, rescuing yeast Mot1-301 growth; 1% of 320,000 active; growth rescue, % at 18.8 µM; AID 2716; S. cerevisiae Mot1-301 growth rescue, ATP luminescence, 38.5C; percent above DMSO median, 100 means doubled;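 active = every valid replicate shows activation above 250% relative to neutral control wells; inactive = the rest, any valid replicate at or below 250%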;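 also: OY570 slx delta 5 strain wells were the positive control but not used for scaling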
VIM-2 inh – blocks Pseudomonas aeruginosa VIM-2 metallo-beta-lactamase; purified VIM-2, nitrocefin hydrolysis, epi-absorbance fluorescence; inhibition, % at 5.6 µM; 0.89% of 290,000 active; AID 1527;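 active = inhibition above the mean of all tested compounds plus 3 SD, cutoff set per screening run, cut at about 7.5% in these data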;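 also: red hydrolysis product quenches plate fluorescence so inhibitors raise well fluorescence; 0% = enzyme with DMSO and 100% = DMSO without enzyme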
PolyA inh – inhibitors of polyadenylation in S. cerevisiae | S. cerevisiae SKY197-pL101 polyadenylation reporter, beta-gal luminescence; efflux-impaired pdr1/pdr3 knockout yeast; score 100 = 6 SD above DMSO | activity score, % at 12 µM | 0.02% of 300,000 active;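 active = lowest replicate activity score at least 50, where 100 means six control SD above control mean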;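 also: yeast exposed to compound for 9 h at 30 °C; higher score means more reporter readthrough which indicates perturbed polyadenylation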
IMP-1 inhibitor – blocks Pseudomonas aeruginosa IMP-1 metallo-beta-lactamase; purified IMP-1, nitrocefin hydrolysis, epi-absorbance fluorescence; inhibition, % at 5.6 µM; 0.45% of 290,000 active;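 active = inhibition above the mean plus 3 SD of all compounds in the same screening run, cut at about 4.5% in these data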;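 also: 0% = IMP-1 with DMSO and 100% = DMSO wells lacking enzyme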
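System: Purified IMP-1 | Read-out basis: Percent enzyme inhibition | Controls: IMP-1 with DMSO as 0%, enzyme-free DMSO as 100% | Replicates: One well per compound | Doses: 5.6 µM nominal single concentration | Detection: Epi-absorbance fluorescence, 480 nm excitation, 530 nm emission | Incubation: 25 °C, 15 min preincubation, 25 min reaction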
NALP1 inh – blocks the NALP1 inflammasome reconstituted in yeast; S. cerevisiae NALP1/ASC/caspase-1 growth, X-gal OD620, 72 h; inhibition, % at 10 µM; 0.61% of 280,000 active; AID 2071; in the data active = inhibition mostly above about 24%, no sharp cut-off; inactive = mostly below about 32%
Yeast Mot1 SUMO – inhibits SUMO pathway, affecting Mot1-301 yeast growth | AID 493004 | 2,300 tested, under 10 active | growth activity, percent, % at 42 µM | S. cerevisiae Mot1-301 galactose growth, ATP luminescence, 24 h; -100 = growth of slx-deleted rescue strain | shares compounds with SUMO Mot1 rescue;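 active = Signal drops as the depositor expects, and the fitted half-maximal dose is no more than ten times the top valid tested dose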;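 also: more negative values mean stronger growth rescue toward the control strain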
* = called active by the depositor; . = no result shown; + = active, no number.

SMILES	NALP3 yeast inh	SUMO Mot1 rescue	VIM-2 inh	PolyA inh	IMP-1 inhibitor	NALP1 inh	Yeast Mot1 SUMO
CCOC(=O)c1c(C)[nH]c(C)c1S(=O)(=O)NCc1ccccc1C	3	8	0	4	1	11	.
O=C(COc1ccc(Br)cc1Cl)NC(=O)NC1CCCC1	5	72	.	.	.	.	.
CC1CCc2sc(C(=O)N3CCC(C(N)=O)CC3)cc2C1 (stereo unspecified)	11	-19	.	.	.	.	.
CS(=O)(=O)N(CC(=O)NCCSCc1ccccc1)c1ccc2c(c1)OCO2	12	+	-4	-11	-3	-8	0
CCC(Cc1ccccc1)NC(=O)C1CCN(c2nn3c(=O)cc(C)nc3s2)CC1 (stereo unspecified)	12	408*	-7	9	-3	18	0
CCOC(=O)C1CCN(CC(O)COc2ccc(C(C)(C)CC)cc2)CC1 (stereo unspecified)	13	63	1	-59	0	19	.
CCNC(=O)NC1c2ccccc2CSc2ccccc21 (stereo unspecified)	-3	614*	.	12	.	.	0
Cc1nc(SCc2ccc(F)cc2)n[nH]1	24	11	1	5	-3	1	.
O=C1N=C(N2CCN(c3ccccc3)CC2)SC1Cc1ccccc1 (stereo unspecified)	35	530*	1	1	-1	40*	0
COc1cccc(C2CC(c3cccc(NS(C)(=O)=O)c3)=NN2C(=O)c2ccccc2)c1OC (stereo unspecified)	4	387*	-2	3	-4	23	0
COC(=O)CCNC(=O)c1nn(Cc2ccccc2)c(=O)c2ccccc12	11	0	-3	-11	-2	6	.
O=c1[nH]c(CN2CCN(c3ccccc3O)CC2)nc2ccccc12	21	78	-7	12	-4	16	.
CCN(CC)C(=O)Cn1c(=O)n(CCCC(=O)NCc2ccccc2)c(=O)c2sccc21	2	539*	-1	-6	-2	-9	1
O=C(Nc1ccccn1)c1ccc(CN(c2ccccc2)S(=O)(=O)c2ccccc2)cc1	14	505*	-1	5	-3	-16	0
COc1ccccc1-c1nc(C#N)c(N2CCN(C(=O)c3ccco3)CC2)o1	6	-4	2	-9	-3	13	.
CCCNC(=O)Nc1nc2ccccc2s1	10	3	-4	6	-2	.	.
CCn1c(SCC(=O)OC)nnc1-c1ccncc1	0	825*	-2	24	-2	7	0
Cc1nc2c(-c3ccc(F)cc3)cnn2c2c1CCC2	-1	583*	-1	-7	-3	32	0
CN1CCN(S(=O)(=O)c2ccc(Cl)cc2)CC1	5	21	2	5	1	25	.
C(#Cc1ccccc1)C[N+]1(CC#Cc2ccccc2)CCCC1	4	6	-1	10	-5	-1	.
CCN1C(=S)N[C@@H](c2cccs2)C(C(=O)OC)=C1C	17	896*	-1	4	-3	7	0
Cc1c(C)c2c(OCC(=O)NCc3ccco3)cc3c(c2oc1=O)CCC(C)(C)O3	14	-5	2	1	-1	25	.
C(=N\N1CCN(C2c3ccccc3-c3ccccc32)CC1)/c1ccncc1	18	+	2	-14	1	31	0
COc1ccc(OC)c(S(=O)(=O)N2CCN(C(=O)c3cc(C4CC4)nn3-c3ccccc3)CC2)c1	16	-18	.	.	.	.	.
CN(Cc1ccccc1)c1ccc(S(=O)(=O)N2CCC(C(=O)O)CC2)cc1[N+](=O)[O-]	17	550*	-2	.	-3	-4	0
SMILES	NALP3 yeast inh	SUMO Mot1 rescue	VIM-2 inh	PolyA inh	IMP-1 inhibitor	NALP1 inh	Yeast Mot1 SUMO
CCOc1ccc2[nH]c(=O)c(CN(Cc3ccco3)C(CC)c3nnnn3Cc3ccccc3)cc2c1 (stereo unspecified)	13	+	-3	-12	-1	9	0
CC1CC(=O)c2cnc(NCC3CCCO3)nc2C1 (stereo unspecified)	15	-2	0	-24	-2	-2	.
CC(=O)Nc1ccc(NC(=O)c2ccccc2-n2cnnn2)cc1	-3	.	.	.	.	.	.
c1ccc(Nc2nnc(-c3cccnc3)s2)cc1	12	82	1	-14	1	32	.
COCCNC(=O)C(c1ccc(OC)cc1)N(CCOC)C(=O)CCC(=O)Nc1nccs1 (stereo unspecified)	7	9	0	-5	1	20	.
COC(=O)c1cccc(NC(=O)c2cccnc2)c1	11	+	-1	-3	0	0	0
COCCNCCCCOc1ccc(Br)cc1C	30	49	2	11	0	35	.
Cc1nn2c(N3CCCC3)c3c(nc2c1-c1ccccc1)CCC3	10	13	4	-8	0	.	.
O=C(N/N=C/c1cccc([N+](=O)[O-])c1)C1COc2ccccc2O1 (stereo unspecified)	14	678*	-3	-13	-2	14	0
CC(C)(C)N(Cc1ccccc1)C(=O)COC(=O)CN1C(=O)NC2(CCCC2)C1=O	1	-16	0	13	-2	15	.
CCCCOc1ccc(C(=O)C(CN2CCOCC2)c2ccccc2)cc1 (stereo unspecified)	24	106	-3	-27	-3	-7	.
COc1ccccc1C(=O)NC(=O)COC(=O)Cc1ccccc1[N+](=O)[O-]	15	617*	.	-8	.	.	-1
O=S(=O)(NC1CCCCC1)c1ccc(Br)cc1	28	136	1	6	-1	3	.
COc1ccc(C2=NOC(Cn3nc(C(=O)NCc4cccs4)cc3-c3ccccc3)C2)cc1 (stereo unspecified)	15	692*	.	6	.	.	0
COc1ccc2nc(N3CCCC(C(=O)NCCCN4C(C)CCCC4C)C3)sc2c1 (stereo unspecified)	25	-24	0	-5	-2	13	.
OCCN=Cc1c(O)[nH]c2ccccc12	3	17	-3	-13	-3	-5	.
CC1(C)CC(=O)C2=C(C1)Oc1ncn(CCO)c(=N)c1C2c1ccccc1 (stereo unspecified)	9	543*	-1	-5	1	7	0
Cc1ccc(S(=O)(=O)N2c3ccc(S(N)(=O)=O)cc3CC2C)cc1 (stereo unspecified)	-8	+	-2	0	-4	8	1
Cc1cccc(-c2nc(Nc3ccc(N4CCOCC4)cc3)c3ccccc3n2)c1	25	37	-1	-4	-3	25	.
Cc1ccc(S(=O)(=O)N(C)CC(=O)O/N=C(\N)c2ccccn2)cc1	0	399*	-2	15	-3	10	1

Screening data deposited in PubChem BioAssay by several laboratories.
